Test results taken from ChEMBL document CHEMBL1821701, “Stereochemical analysis of leubethanol, an anti-TB-active serrulatane, from Leucophyllum frutescens” (2011).
In brackets after ≈: the same amount, converted by molar mass.

These compounds were tested on Mycobacterium tuberculosis (assay: Antitubercular activity against drug sensitive Mycobacterium tuberculosis H37Rv ATCC 27294 by microplate Alamar blue assay).
Format: functional
In short: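 Modified microplate Alamar Blue assay. H37Rv ATCC 27294 is susceptible to streptomycin, isoniazid, rifampin, ethambutol and pyrazinamide. Clinical isolate CIBIN/UMF15:99 is resistant to the same five drugs. Test stocks were 2 mg/mL in 20% DMSO in Middlebrook 7H9 broth, filter-sterilized. Final concentrations ran from 100 to 0.78 µg/mL. Read-out was MIC, at least in triplicate.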

| Compound | MIC [µg/mL] |
| --- | --- |
| CC[C@@H](CO)NCCN[C@@H](CC)CO [ETHAMBUTOL] | 2 (≈ 9.79 µM) |
| NNC(=O)c1ccncc1 [ISONIAZID] | 0.06 (≈ 0.438 µM) |
| CC(C)=CCC[C@H](C)[C@@H]1CC[C@@H](C)c2c(O)cc(C)cc21 [LEUBETHANOL] | 12.5 (≈ 43.6 µM) |
| CO[C@H]1/C=C/O[C@@]2(C)Oc3c(C)c(O)c4c(O)c(c(/C=N/N5CCN(C)CC5)c(O)c4c3C2=O)NC(=O)/C(C)=C\C=C\[C@H](C)[C@H](O)[C@@H](C)[C@@H](O)[C@@H](C)[C@H](OC(C)=O)[C@@H]1C [RIFAMPIN] | 0.06 (≈ 0.0729 µM) |
| CN[C@@H]1[C@H](O[C@H]2[C@H](O[C@H]3[C@H](O)[C@@H](O)[C@H](N=C(N)N)[C@@H](O)[C@@H]3N=C(N)N)O[C@@H](C)[C@]2(O)C=O)O[C@@H](CO)[C@H](O)[C@H]1O [STREPTOMYCIN] | 0.5 (≈ 0.86 µM) |
